Consider two molecules from ChEMBL document CHEMBL4196009, “Novel vitexin-inspired scaffold against leukemia” (Eur J Med Chem, 2018).

pEC50: −log10 of the molar value. The source made the active and inactive calls. The rule behind the calls is not given here. Some results are limits rather than exact numbers.

For test [1], the system named is BJ. The test can be described thus: Antiproliferative activity against human BJ cells after 72 hrs by CelTiter-Glo assay. The class given is cell-based.
The subject of test [2] is MCF7. The test can be described thus: Induction of oxidative stress in human MCF7 cells transfected with mRuby-Mito-7 with fugene assessed as increase in intracellular total ROS levels at 50 uM measured after 1 hr by fluorimetric analysis. The class given is functional, cell-based. An outline of the steps: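 MCF-7 cells carried an mRuby-Cox8A mitochondrial label. They were exposed to 50 of compound, alone or together with 50 of N-acetylcysteine, for 1 h. Cells were then stained with CellROX green (ex/em 485/520 nm) plus Hoechst 33342 nuclear stain. Total and mitochondrial ROS fluorescence was imaged in live cells and quantified relative to control.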

In test [3] the test system is KOPN-8. Nature of the test: Induction of apoptosis in human KOPN8 cells assessed as viable cells at 10 uM after 24 hrs by Annexin V-FITC/propidium iodide staining-based flow cytometry (reference value: 85.2%). The note with it: KOPN-8, 24 h, read-out: Activity. The class given is functional. An outline of the steps: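 KOPN-8 cells were treated for 24 h, with a DMSO vehicle control and a staurosporine positive control. Cells were stained with FITC-Annexin V and propidium iodide and analysed by flow cytometry. Quadrant gating separated viable, early apoptotic, late apoptotic (Q2) and necrotic populations.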
On the technique in general: Flow cytometry measures light scatter and fluorescence of single cells or particles in a stream.

Test [4] relates to HepG2. The test can be described thus: Antiproliferative activity against human HepG2 cells after 72 hrs by CelTiter-Glo assay. The following applies: HepG2, 72 h. The class given is functional, cell-based.
The target in test [5] is T1, Retinoblastoma-associated protein (Homo sapiens) (UniProt P06400).
T1 sequence (whole entry): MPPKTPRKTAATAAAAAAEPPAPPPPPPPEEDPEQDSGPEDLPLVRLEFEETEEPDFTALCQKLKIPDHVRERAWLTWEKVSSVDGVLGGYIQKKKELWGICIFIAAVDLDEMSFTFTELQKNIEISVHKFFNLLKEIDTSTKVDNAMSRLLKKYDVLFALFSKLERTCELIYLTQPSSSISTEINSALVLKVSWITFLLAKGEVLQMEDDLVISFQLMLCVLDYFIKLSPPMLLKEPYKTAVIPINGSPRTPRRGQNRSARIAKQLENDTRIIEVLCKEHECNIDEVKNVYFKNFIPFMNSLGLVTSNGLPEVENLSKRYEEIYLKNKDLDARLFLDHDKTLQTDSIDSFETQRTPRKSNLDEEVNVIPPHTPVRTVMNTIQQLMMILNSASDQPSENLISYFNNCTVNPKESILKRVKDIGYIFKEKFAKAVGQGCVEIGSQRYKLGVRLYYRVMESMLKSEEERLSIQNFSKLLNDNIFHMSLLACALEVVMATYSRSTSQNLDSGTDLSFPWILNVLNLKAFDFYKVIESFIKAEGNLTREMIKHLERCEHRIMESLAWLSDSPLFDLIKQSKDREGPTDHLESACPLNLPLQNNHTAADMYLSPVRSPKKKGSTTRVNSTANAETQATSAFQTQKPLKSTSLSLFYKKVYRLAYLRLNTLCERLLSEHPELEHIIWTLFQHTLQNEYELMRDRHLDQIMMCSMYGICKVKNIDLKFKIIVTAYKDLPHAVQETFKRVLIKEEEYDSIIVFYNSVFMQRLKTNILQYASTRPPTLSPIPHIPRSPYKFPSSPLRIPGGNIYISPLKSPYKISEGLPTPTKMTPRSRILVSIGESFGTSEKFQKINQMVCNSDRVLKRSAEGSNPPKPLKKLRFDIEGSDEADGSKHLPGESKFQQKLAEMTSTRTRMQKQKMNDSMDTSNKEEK
The test can be described thus: Inhibition of Rb phosphorylation in human KOPN8 cells assessed as ratio of phosphorylated Rb to total Rb levels at 30 uM pre-treated with NAC for 1 hr and measured after 3 hrs by Western blot analysis relative to control. The class given is cell-based. An outline of the steps:
(§1)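 KOPN-8 pre-B ALL cells were treated for 3 h and 24 h, with or without N-acetyl cysteine added to a parallel set of cells as an antioxidant/ROS quencher. Lysates were analysed by Western blot for phosphorylated Rb and total Rb. The same blots also probed PARP cleavage, Mcl-1, Ser-2-phosphorylated RNAPII CTD and cMyc.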

Test [6] concerns SUP-B15. The test can be described thus: Antiproliferative activity against human SUP-B15 cells after 72 hrs by CelTiter-Glo assay. The test is classed as functional, cell-based. The following applies: SUP-B15, 72 h.
For test [7], the system named is KOPN-8. Nature of the test: Effect on c-Myc expression in human KOPN8 cells at 30 uM after 3 hrs by Western blot analysis relative to control. The test is classed as functional. Put shortly:
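KOPN-8 cells were treated at 10–100 µM final, with or without N-acetylcysteine co-addition, for 3 h and 24 h. Lysates were analysed by Western blot for PARP cleavage, Mcl-1, phospho-Ser2 RNAPII CTD, c-Myc, total Rb and pRb. Levels are relative to the vehicle control.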
For orientation: A western blot detects proteins with antibodies after separation by electrophoresis.

Test [8] has as its target T1, Retinoblastoma-associated protein (Homo sapiens). The test can be described thus: Inhibition of Rb phosphorylation in human KOPN8 cells assessed as ratio of phosphorylated Rb to total Rb levels at 100 uM after 3 hrs by Western blot analysis relative to control. The test is classed as cell-based. An outline of the steps:
as §1

The test system of test [9] is SEM cells. The test can be described thus: Antiproliferative activity against human SEM cells after 72 hrs by CelTiter-Glo assay. The test is classed as functional, cell-based.
For test [10], the system named is MDA-MB-231. The test can be described thus: Cell cycle arrest in human MDA-MB-231 cells assessed as accumulation at G2/M phase at 20 uM after 24 hrs by propidium iodide staining-based flow cytometry (reference value: 9.38%). The class given is functional.
Test [11] has as its system UoC-B1. The test can be described thus: Antiproliferative activity against human UOCB1 cells after 72 hrs by CelTiter-Glo assay. The test is classed as functional, cell-based. The note with it: UoC-B1, 72 h.
The test system of test [12] is SUP-B15. Nature of the test: Induction of apoptosis in human SUP-B15 cells assessed as late apoptotic cells at 10 uM after 24 hrs by Annexin V-FITC/propidium iodide staining-based flow cytometry (reference value: 2.2%). The class given is functional.
Test [13] concerns KOPN-8. Nature of the test: Antiproliferative activity against human KOPN8 cells after 72 hrs by CelTiter-Glo assay. The note with it: KOPN-8, 72 h. The class given is functional, cell-based.
In test [14] the test system is KOPN-8. The test can be described thus: Effect on c-Myc expression in human KOPN8 cells at 10 uM pre-treated with NAC for 1 hr and measured after 3 hrs by Western blot analysis relative to control. The class given is functional.
For test [15], the species on record is Homo sapiens. Nature of the test: Inhibition of RNA polymerase 2 C-terminal domain phosphorylation at Ser2 residue in human KOPN8 cells at 30 uM pre-treated with NAC for 1 hr and measured after 3 hrs by Western blot analysis relative to control. The test is classed as cell-based. An outline of the steps: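 KOPN-8 cells were exposed to compound for 3 h and 24 h, with or without N-acetylcysteine added to a parallel set as antioxidant. Lysates were analysed by Western blot for cleaved PARP, Mcl-1, Ser-2-phosphorylated RNAPII CTD, cMyc, total Rb and pRb. Signals were compared against controls for dose-dependent change.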

Test [16] relates to SUP-B15. Nature of the test: Induction of apoptosis in human SUP-B15 cells assessed as necrotic cells at 5 uM after 24 hrs by Annexin V-FITC/propidium iodide staining-based flow cytometry (reference value: 9.2%). The class given is functional.
For test [17], the system named is KOPN-8. The test can be described thus: Cell cycle arrest in human KOPN8 cells assessed as accumulation at G2/M phase at 5 uM after 24 hrs by propidium iodide staining-based flow cytometry (reference value: 9.67%). The class given is functional. Put shortly:
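KOPN-8 cells treated 24 h alongside a DMSO vehicle and a staurosporine (2.0 µM) positive control. Apoptosis was scored by FITC Annexin V / propidium iodide flow cytometry with quadrant gating (early, late apoptotic). DNA content was measured by PI staining to give the percentage of cells in G0/G1, S and G2/M. Groups were compared by t-test; error bars are SD.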

In the case of `COc1ccc(-c2c(I)c(=O)c3c(OC)cc(OC)cc3n2S(=O)(=O)c2ccc(OC)cc2)cc1`, the pEC50 (as a rule, the EC50 on a negative log10 scale, so that one unit is a factor of ten) is below 4.46 in test [1]; below 4.76 in [4]; 4.91 in test [6]; 5.26 in [9]; 5.59 in [11]; 5.07 in [13]. Also, the outcome in [2] was Active. Further, the viability at 10 µM in test [3] was found to be 8.5%. The fold change (FC) in [5] came out at 1; in test [7], 0.6; in test [8], 1; in test [14] it was 0.9; in [15], 0.9. For the same molecule, the Activity in test [10] came to 15.97%; in [12], 7%.

`CN(C)C(=O)c1cc2cnc(Nc3ccc(N4CCNCC4)cn3)nc2n1C1CCCC1` [RIBOCICLIB]: the Activity was 25.7% in test [16] and 28.79% in test [17]. The pEC50 in test [1] was below 4.18; in test [4] it was 6.54; in test [6] it was below 4.18; in test [9], 6.34; in [11], below 4.18; in [13], 6.30.
